Source: PubChem (several laboratories)
This is a sample that favours compounds with a hit; in the whole collection about 2.6% have one here.
SENP8 block-1: blocks human SENP8 cleavage of Nedd8 substrate. inhibition, % at 20 µM. Q96LD8. 360,000 tested, 0.64% active. recombinant SENP8, Nedd8 substrate fluorescence; in the data active = inhibition mostly above about 40%, no sharp cut-off; inactive = mostly below about 27%
Target sequence (Q96LD8 whole entry, looked up): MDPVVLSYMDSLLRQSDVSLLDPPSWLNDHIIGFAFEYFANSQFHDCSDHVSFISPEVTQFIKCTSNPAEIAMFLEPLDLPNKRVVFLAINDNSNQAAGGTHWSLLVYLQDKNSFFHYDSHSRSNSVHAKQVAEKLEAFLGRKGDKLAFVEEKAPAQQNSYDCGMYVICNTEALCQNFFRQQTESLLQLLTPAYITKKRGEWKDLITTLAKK
Platelet DG rel: modulates dense granule release in human platelets; inhibition, %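 (compounds screened at 7.5 µM in platelet-rich plasma)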; 300,000 tested, 0.22% active; human platelet-rich plasma, SFLLRN dense granule ATP release, luminescence;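 active = mean replicate score, as percent of positive control, at or above 50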
SENP8 block-2: inhibitors of human SENP8 protease. Q96LD8. purified SENP8, Z-RLRGG-aminoluciferin cleavage, luminescence. 330,000 tested, 1.2% active. inhibition, % at 10 µM; in the data active = inhibition above about 50%
SENP1 FRET inh: SENP1 (human) catalytic domain inhibition | recombinant SENP1 catalytic domain, CyPet-SUMO1-YPet FRET cleavage | inhibition, % at 10 µM | 360,000 tested, 0.21% active | AID 624204;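 active = inhibition at least 30% at 10 µM, raw YFP signal under a set limit, fluorescence ratio 0.5 to 1.5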
Target sequence (Q9P0U3 419-644 limits assumed): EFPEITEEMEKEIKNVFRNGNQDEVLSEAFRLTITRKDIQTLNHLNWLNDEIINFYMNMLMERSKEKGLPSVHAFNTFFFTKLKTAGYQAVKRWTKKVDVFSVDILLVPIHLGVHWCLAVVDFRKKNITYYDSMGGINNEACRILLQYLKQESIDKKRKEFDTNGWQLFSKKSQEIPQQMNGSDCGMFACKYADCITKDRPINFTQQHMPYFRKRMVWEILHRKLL
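Compound: 10 µM single point, 0.5% DMSO; Test system: hSENP1 catalytic domain, recombinant; Timing: 50 min reaction at room temperature; Technique: FRET, CFP and YFP emission; Control set: no-enzyme wells low, DMSO-plus-enzyme wells high control.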
SENP7 inh: blocks the human protease SENP7; inhibition, % at 5 µM; 330,000 tested, 1.5% active; Q9BQF6; recombinant SENP7, Z-RLRGG-aminoluciferin luminescence, 40 min; AID 434973;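 active = inhibition above about 50% at the single test dose, limit read from the data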
SENP6 block: blocks the human protease SENP6; Q9GZR1; Recombinant SENP6 catalytic domain, aminoluciferin luminescence; inhibition, % at 10 µM; 330,000 tested, 1.8% active; AID 2599;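 active = inhibition above about 50% at the single tested dose, limit read from the data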
SENP8 conf: human SENP8 inhibition, confirmed; shares compounds with SENP7 inh; Recombinant SENP8, Z-RLRGG-aminoluciferin luminescence, 60 min; inhibition, % at 12.5 µM; 6,200 tested, 40% active; AID 488912;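 active = mean inhibition across replicates above about 50%, limit read from the data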
SENP6 confirm: confirmation of human SENP6 protease inhibitors; shares compounds with SENP7 inh; recombinant SENP6, Z-RLRGG-aminoluciferin luminescence; inhibition, % at 12.5 µM; 6,200 tested, 58% active; AID 488915
SENP7 confirm: human SENP7 inhibition, confirmed | shares compounds with SENP7 inh | recombinant SENP7, Z-RLRGG-aminoluciferin luminescence, 40 min | inhibition, % at 12.5 µM | 6,200 tested, 69% active | AID 488917
Casp3 SENP sel: inhibits human caspase-3 in SENP selectivity test; shares compounds with SENP7 inh; purified caspase-3, Z-DEVD-aminoluciferin luminescence, 60 min; inhibition, % at 12.5 µM; 6,200 tested, 60% active; AID 488918;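 active = mean inhibition above about 50%, limit read from the data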
Target sequence (P42574 28-227 limits assumed): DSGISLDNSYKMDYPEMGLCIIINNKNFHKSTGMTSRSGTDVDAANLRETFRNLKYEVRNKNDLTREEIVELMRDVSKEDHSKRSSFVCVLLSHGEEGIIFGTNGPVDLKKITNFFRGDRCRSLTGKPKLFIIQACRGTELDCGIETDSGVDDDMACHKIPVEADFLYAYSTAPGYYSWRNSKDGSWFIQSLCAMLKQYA
SENP luc ctr: luminescence interference (SENP counter-screen); shares compounds with SENP7 inh; Pre-incubated SENP8/Z-RLRGG-aminoluciferin, luciferase luminescence interference; inhibition, % at 12.5 µM; 6,200 tested, 39% active; AID 488919;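 active = mean inhibition above about 50% when retested at one dose, limit read from the data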
Of the large screens only hits and unclear results are named; the others gave an inactive call (follow-up assays come after a bar, where shown).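 Rule for the calls, unless noted: active = mean inhibition above about 50% in the one-dose retest (limit read from the data); inactive = the rest.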

Oc1ccc(/C=N/N2CCCCC2)c(O)c1O	SENP8 block-1 52, SENP1 FRET inh 38, SENP6 block 56 | SENP8 conf inactive | SENP6 confirm inactive | SENP7 confirm inactive | Casp3 SENP sel inactive | SENP luc ctr inactive
COC(=O)c1ccc(Cl)c(S(=O)(=O)N2CCCC2)c1	none
O=C(CN1C(=O)S/C(=C/C=C/c2ccccc2)C1=O)Nc1ccc(C(=O)O)cc1	none
O=C(NC1CC1)c1ccc(-c2nc3ccccc3s2)s1	SENP8 block-2 88, SENP7 inh 98, SENP6 block 91 | SENP8 conf 81 | SENP6 confirm 95 | SENP7 confirm 102 | Casp3 SENP sel 96 | SENP luc ctr inactive
Cc1oc2c(c1C(=O)c1ccccc1)C(=O)C(=O)c1ccccc1-2	SENP8 block-1 99, SENP8 block-2 65, SENP6 block 83 | SENP8 conf inactive | SENP6 confirm 72 | SENP7 confirm inactive | Casp3 SENP sel inactive | SENP luc ctr inactive
O=C1CC(N2CCC(O)(c3ccc(Br)cc3)CC2)C(=O)N1c1ccc(Cl)cc1 (stereo not drawn)	none
O=C(NNC(=O)C1CCN(c2ncccn2)CC1)c1ccc(F)cc1	none
CCCn1c(SCC(=O)Nc2ccc3c(c2)OCCO3)n[nH]c1=O	none (no result: Platelet DG rel)
Cn1c2ccccc2c(=O)c2cc(C#CC3(O)CCCCC3)ccc21	SENP8 block-2 91.7, SENP7 inh 97.2, SENP6 block 95.7 | SENP8 conf inactive | SENP6 confirm 57.2 | SENP7 confirm inactive | Casp3 SENP sel 62.3 | SENP luc ctr 77.9
CC(Nc1ccc(S(=O)(=O)N2CCN(C)CC2)cc1[N+](=O)[O-])c1ccccc1 (stereo not drawn)	none (no result: Platelet DG rel)
COc1ccccc1CNC(=O)COc1ccccc1C(=O)c1cnn(-c2ccccc2)c1	SENP6 block 50.7 (no result: Platelet DG rel) | SENP8 conf inactive | SENP6 confirm inactive | SENP7 confirm 60.6 | Casp3 SENP sel inactive | SENP luc ctr inactive
CC(=O)c1cnc(Nc2ccccc2)s1	none
Cc1cc(Cl)ccc1OCC(=O)OCC(=O)Nc1ccc(Cl)cn1	none (no result: Platelet DG rel, SENP8 block-2, SENP7 inh, SENP6 block)
CCN(CC)S(=O)(=O)c1cccc(-c2nnc(-c3ccc(C)cc3)o2)c1	none
Cc1ccc(C(=O)Nc2nnc(-c3ccco3)o2)cc1	none
NC(=O)c1ccccc1NC(=O)c1ccc2ccccc2c1	SENP8 block-2 79, SENP7 inh 90, SENP6 block 96 | SENP8 conf 51 | SENP6 confirm 82 | SENP7 confirm 98 | Casp3 SENP sel 81 | SENP luc ctr 59
CN(C)C(=O)COC(=O)c1ccccc1Nc1ccc(SC(F)F)cc1	SENP8 block-2 52, SENP7 inh 62 | SENP8 conf inactive | SENP6 confirm 60 | SENP7 confirm 84 | Casp3 SENP sel inactive | SENP luc ctr inactive
Cn1c(=O)c(=O)n(C)c2cc(S(=O)(=O)N3CCCC3C(=O)NCc3cccs3)ccc21 (stereo not drawn)	none
O=C(Cn1c(=O)cnc2ccccc21)Nc1cccc(S(=O)(=O)N2CCCCC2)c1	none (no result: Platelet DG rel)
Cc1cccc(C(=O)Nc2nc3ccc(S(C)(=O)=O)cc3s2)c1	SENP8 block-2 63.3, SENP7 inh 74.1, SENP6 block 75.1 | SENP8 conf inactive | SENP6 confirm inactive | SENP7 confirm 88.0 | Casp3 SENP sel 77.8 | SENP luc ctr inactive
Cc1cc(O)c(C=Nc2ccc(N3CCOCC3)cc2)c(C)c1Cl	SENP7 inh 82.2, SENP6 block 56.5 | SENP8 conf inactive | SENP6 confirm inactive | SENP7 confirm inactive | Casp3 SENP sel inactive | SENP luc ctr inactive
CCOC(=O)c1c(C)[nH]c(N=Nc2cccc(OC)c2)c1C	SENP7 inh 58.3 | SENP8 conf 58.1 | SENP6 confirm 61.8 | SENP7 confirm 88.3 | Casp3 SENP sel inactive | SENP luc ctr inactive
COc1c(C)cc(C(O)c2ncc(-c3ccc(Cl)cc3)[nH]2)cc1C (stereo not drawn)	none (no result: Platelet DG rel, SENP8 block-2, SENP7 inh, SENP6 block)
COc1ccc(OCc2cc(C(=O)N(Cc3nccn3C)C(C)C)no2)c2ccccc12	none
CCOC(=O)c1c(N)sc(C(=O)Nc2ccccc2F)c1C	SENP8 block-2 73.7, SENP7 inh 78.3, SENP6 block 81.1 | SENP8 conf 62.8 | SENP6 confirm 63.0 | SENP7 confirm 87.5 | Casp3 SENP sel 67.1 | SENP luc ctr inactive
CCCCC(=O)OCC(=O)c1ccc(OCC)cc1	SENP7 inh 51, SENP6 block 55 | SENP8 conf inactive | SENP6 confirm inactive | SENP7 confirm 80 | Casp3 SENP sel 64 | SENP luc ctr inactive
O=[N+]([O-])c1ccc(O)c(/C=N/Nc2ccccc2Cl)c1	SENP7 inh 50, SENP6 block 50 | SENP8 conf inactive | SENP6 confirm inactive | SENP7 confirm inactive | Casp3 SENP sel inactive | SENP luc ctr inactive
COc1ccc(CN2CCN(Cc3ccc(C(F)(F)F)cc3)CC2)cc1	none
O=C1C(Cl)=C(Nc2ccccc2O)C(=O)N1c1ccccc1	SENP6 block 52 | SENP8 conf inactive | SENP6 confirm inactive | SENP7 confirm 66 | Casp3 SENP sel 60 | SENP luc ctr 51
CC1CCC/C(=N/Nc2ccc([N+](=O)[O-])cc2[N+](=O)[O-])C1 (stereo not drawn)	none
CN(C)c1ccc(C(=O)Nc2nc3c(s2)CCCC3)cc1	SENP8 block-2 94, SENP7 inh 98, SENP6 block 95 | SENP8 conf inactive | SENP6 confirm 69 | SENP7 confirm 82 | Casp3 SENP sel 58 | SENP luc ctr inactive
COc1ccc(-c2cc(-c3ccc(Cl)cc3)n[nH]2)c(O)c1	SENP8 block-2 64, SENP7 inh 64, SENP6 block 70 | SENP8 conf inactive | SENP6 confirm inactive | SENP7 confirm 87 | Casp3 SENP sel inactive | SENP luc ctr 66
C=CCC1CCC/C(=N\NS(=O)(=O)c2ccc(C)cc2)C1 (stereo not drawn)	none
Cc1cccc(NC(=O)c2ccc3c(c2)OCCO3)n1	SENP8 block-2 59, SENP7 inh 83, SENP6 block 78 | SENP8 conf inactive | SENP6 confirm 75 | SENP7 confirm 92 | Casp3 SENP sel 89 | SENP luc ctr 76
CC(=O)OCCCNc1cc(Sc2ccc(C)cc2)c2nonc2c1[N+](=O)[O-]	none
O=C(Cn1nnc(-c2ccc(F)cc2)n1)NC(=O)NC1CCCCC1	none (no result: Platelet DG rel, SENP8 block-2, SENP7 inh, SENP6 block)
N=C1c2ccccc2CN1NC(=O)COc1ccc(Cl)cc1	none
O=C(Nc1nnc([C@H]2C[C@H](O)[C@@H](CO)O2)s1)Nc1ccccc1C(F)(F)F	none (no result: Platelet DG rel, SENP8 block-2, SENP7 inh, SENP6 block)
